Xi reactivation: activators of X-chromosome reactivation in mouse fibroblasts; actives 0.055% (n = 360,000); activation, % at 7.58 µM; XiGFP mouse fibroblasts, % GFP-positive cells imaging, 3 d; cells co-treated with 5-aza-dC sensitizer; scaled so ellipticine positive control = 100%; AID 743238;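 active = mean normalized replicate activation at least 10% and every replicate at or above 10%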
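System: SV40-immortalized XiGFP fibroblast cells, line 68-5-11 / Incubation: 3-day compound exposure, then 15 min fixation at room temperature / Compound: single concentration per compound, delivered by pin transfer / Buffer or medium: DMEM plus 5-aza-dC sensitizer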
DENV2 CPE: inhibitors of DENV2 cytopathic effect | DENV2-infected cells, cytopathic effect rescue, plate reader | CPE inhibition, % at 9.99 µM | actives 1.7% (n = 350,000) | AID 651640; in the data active = CPE inhibition above about 20%, passing the limit was not always enough; tested in BHK-21 cells
ARNT-TACC3 inh: disruptors of human ARNT/TACC3 interaction | AlphaScreen His-ARNT PAS-B/GST-TACC3 binding, luminescence; TACC3 fragment carries E629A point mutation | inhibition, % at 9.99 µM | actives 0.66% (n = 390,000) | AID 623870;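 active = mean inhibition of replicates at least 50% and at least half of replicates each reaching 50%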
FGF22 binding: binders of recombinant human FGF22 by thermal shift. activity (Tm shift, normalised), % at 9.99 µM. SYPRO orange fluorescence; percent of sucrose octasulfate shift, DMSO zero. Q9HCT0. actives 1.5% (n = 340,000). AID 651658;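 active = mean Tm shift, scaled 0 neutral to 100 positive control, at about 1.3% or above, every replicate too, limit read from the data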
SIRT5 inh: sirtuin-5 (human) deacylase inhibition. Q9NXA8. Purified SirT5, succinyl-peptide AMC, trypsin-coupled fluorescence. inhibition, % at 15 µM. actives 1.1% (n = 330,000); in the data active = inhibition above about 15%
Target sequence (Q9NXA8 whole entry, looked up): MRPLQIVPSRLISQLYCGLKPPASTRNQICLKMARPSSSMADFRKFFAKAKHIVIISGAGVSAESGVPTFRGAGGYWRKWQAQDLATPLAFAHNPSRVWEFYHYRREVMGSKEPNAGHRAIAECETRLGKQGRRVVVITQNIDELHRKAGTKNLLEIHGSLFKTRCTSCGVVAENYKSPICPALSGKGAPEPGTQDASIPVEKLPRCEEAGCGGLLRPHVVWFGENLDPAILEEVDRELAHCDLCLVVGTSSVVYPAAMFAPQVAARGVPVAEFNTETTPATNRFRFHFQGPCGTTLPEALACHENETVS
FN deposition inh: fibronectin deposition inhibition | AH1F fibroblasts, Alexa488-fibronectin deposition fluorescence, overnight | inhibition, % at 12.6 µM | actives 0.086% (n = 350,000) | AID 743247;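 active = mean inhibition across replicates of 30% or more, regardless of how many single replicates reach that level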
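Assay system: AH1F fibroblast monolayer, labelled fibronectin deposition. Amount: 10000 cells per well. Also added: labelled fibronectin 24 nM. Compound: single-point pinned compound. Incubation: cell attachment 1 h, compound and FN exposure overnight. Detection: fluorescence after three HBSS washes, excitation 485 nm, emission 525 nm. Read-out: inhibition of fibronectin deposition signal.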
A number is an active result. Most compounds without a hit are left out; they make up all but 3.8% or so of the library.

`COc1cccc(CNC(=O)C[C@@H]2CC[C@@H](NC(=O)C3CC3)[C@H](CO)O2)c1` gave Xi reactivation inactive, DENV2 CPE inactive, ARNT-TACC3 inh inactive, FGF22 binding inactive, SIRT5 inh inactive and FN deposition inh inactive.
For COCC(=O)N[C@H]1CC[C@@H](CC(=O)N2CCCCC2)O[C@@H]1CO the results were Xi reactivation inactive, DENV2 CPE inactive, ARNT-TACC3 inh inactive, FGF22 binding inactive, SIRT5 inh inactive and FN deposition inh inactive.
Screening COc1cccc(CN2[C@@H]3CNC[C@H]2C3c2ccc(-c3cccc(OC)c3)cc2)c1 (some centres undefined) returned Xi reactivation inactive, DENV2 CPE inactive, SIRT5 inh inactive and FN deposition inh inactive.
For Cc1ccc(CN2C(=O)NC(Cc3c[nH]c4ccccc34)C2=O)cc1 (centres undefined) the results were Xi reactivation inactive, ARNT-TACC3 inh inactive and FN deposition inh inactive.
For CN(c1cccc(NC(=O)c2ccc(C(C)(C)C)cc2)c1)S(C)(=O)=O the results were Xi reactivation inactive, DENV2 CPE 21, ARNT-TACC3 inh inactive, FGF22 binding 43, SIRT5 inh inactive and FN deposition inh inactive.
For Cc1cc(C)n2c(NC3CCCC3)c(-c3cccnc3)nc2n1 the results were Xi reactivation inactive, DENV2 CPE 22, FGF22 binding inactive and FN deposition inh inactive.
`O=C(C[C@@H]1C[C@H]2c3cc(NS(=O)(=O)c4ccc(F)cc4)ccc3O[C@H]2[C@@H](CO)O1)NCc1ccc(-c2ccccc2)cc1` gave Xi reactivation inactive, DENV2 CPE inactive, ARNT-TACC3 inh inactive, SIRT5 inh 16 and FN deposition inh inactive.
O=C(Nc1ccccc1)N1CCCCN2[C@H](CO)[C@H](c3ccc(Br)cc3)[C@H]2C1 was read as Xi reactivation inactive, DENV2 CPE 32, ARNT-TACC3 inh inactive, FGF22 binding inactive and SIRT5 inh inactive.
Screening CN(C)C(=O)c1cccc(-c2ccc([C@@H]3[C@@H](CO)N4C(=O)CN(C(=O)CC5CC5)C[C@@H]34)cc2)c1 returned Xi reactivation inactive, DENV2 CPE inactive and SIRT5 inh inactive.
CO[C@@H]1CN(C)C(=O)c2ccc(NS(=O)(=O)c3ccccc3)cc2OC[C@@H](C)N(Cc2ccccn2)C[C@@H]1C was read as Xi reactivation inactive, DENV2 CPE inactive, ARNT-TACC3 inh inactive, FGF22 binding inactive and FN deposition inh inactive.
For CCCNC(=O)[C@@H]1[C@@H](CO)[C@@H]2Cn3c(ccc(-c4ccc(F)cc4)c3=O)[C@@H]2N1CC1CC1 the results were Xi reactivation inactive, DENV2 CPE inactive, ARNT-TACC3 inh inactive, FGF22 binding inactive and SIRT5 inh inactive.
`COc1cccc(/C=N/NC(=O)CCn2nnc3ccccc32)c1` gave Xi reactivation inactive, DENV2 CPE inactive, ARNT-TACC3 inh inactive, FGF22 binding 44, SIRT5 inh inactive and FN deposition inh inactive.
Screening O=C(O)CSc1cc(NS(=O)(=O)c2ccc(Br)cc2)c2ccccc2c1O returned Xi reactivation inactive, DENV2 CPE inactive, ARNT-TACC3 inh 97.2, FGF22 binding inactive, SIRT5 inh inactive and FN deposition inh inactive.
Screening C[C@@H]1CN([C@@H](C)CO)C(=O)c2cc(NC(=O)Nc3ccc(C(F)(F)F)cc3)ccc2O[C@@H](C)CCCCO[C@@H]1CN(C)CC1CCCCC1 returned Xi reactivation inactive, DENV2 CPE inactive, ARNT-TACC3 inh inactive, FGF22 binding inactive, SIRT5 inh inactive and FN deposition inh inactive.
For COc1cccc(C(C)=NNc2ccc([N+](=O)[O-])cc2[N+](=O)[O-])c1OC the results were Xi reactivation inactive, DENV2 CPE inactive, FGF22 binding inactive, SIRT5 inh inactive and FN deposition inh inactive.
O=C(CN1C(=O)CCC1=O)Nc1nc(-c2ccc3ccccc3c2)cs1 was read as Xi reactivation inactive, DENV2 CPE inactive, ARNT-TACC3 inh inactive, FGF22 binding 44, SIRT5 inh inactive and FN deposition inh inactive.
For C[C@@H]1CN([C@@H](C)CO)C(=O)Cc2cc(NC(=O)C3CC3)ccc2O[C@H]1CN(C)S(=O)(=O)c1cn(C)cn1 the results were Xi reactivation inactive, DENV2 CPE inactive, ARNT-TACC3 inh inactive, FGF22 binding inactive, SIRT5 inh inactive and FN deposition inh inactive.
Screening O=C(O)CN1C(=O)/C(=C2\SC(=S)N(C(Cc3ccccc3)C(=O)O)C2=O)c2ccccc21 (centres undefined) returned Xi reactivation inactive, DENV2 CPE inactive, ARNT-TACC3 inh inactive, FGF22 binding inactive, SIRT5 inh 17 and FN deposition inh inactive.
